Records with an inconclusive call do not appear. Active and inactive are the calls of the source.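 Rule for the calls: active = compounds raising caspase signal with fitted AC50 no more than tenfold above the top tested dose; inconclusive = flat curve at 30 to 70% activity, or unusable fit; inactive = the rest.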
The molecules below were run on MEF WT non-primed, caspase-Glo luminescence, 3 h (assay: caspase activation in non-primed cells, dose response, counter-screen for Bcl2-A1 inhibitor project, cell-based, caspase-Glo luminescence, 3 h (AID 449761)).
Summary of the method: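 Test system – Non-primed wild-type MEF cells · Timing – 3 h compound at 37 °C, 1 h detection at room temperature · Technique – CaspaseGlo luminescence, reagent diluted 1:1 in 50 mM HEPES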

| Structure (SMILES) | AC50 |
| --- | --- |
| COCc1cc(C)nc(SCC(=O)Nc2nc(C)cs2)c1C#N | > 35 µM (inactive) |
| CCOc1ccc(NCc2cccn2-c2nnc(N3CCC(C(=O)NCCCN4CC(C)CC(C)C4)CC3)s2)cc1 (centres undefined) | > 35 µM (inactive) |
| CC1=CC(=O)C(C(C)C)=C/C1=N/OS(=O)(=O)c1ccccc1 | 22 µM |
| CCn1c(SCC(=O)c2ccccc2)nnc1-c1cc2cc(Br)ccc2o1 | > 35 µM (inactive) |
| CCOc1cc(/C=C\[N+](=O)[O-])ccc1OCC(=O)Nc1ccccc1C | 5.27 µM |
| COc1ccc(NC(=O)c2cccc3c2C(=O)c2ccc(-c4ccc(F)cc4OCc4ccccc4)cc2S3(=O)=O)cc1 | > 35 µM (inactive) |
| O=C(Nc1ccc2oc(-c3cccc(F)c3)nc2c1)c1ccccc1F | > 35 µM (inactive) |
| COc1cc(NC(=O)c2ccccc2F)ccc1NC(=O)c1cc2ccccc2o1 | 36.6 µM |
| CCOc1cc(C(=O)CSc2nnc(CNc3ccc(Cl)cc3)o2)ccc1NC(=O)CC | 16 µM |
| Cc1ccc(C#N)c(SCC(=O)Nc2nccs2)n1 | > 35 µM (inactive) |
| Cc1ccc(-c2nc(NC(=O)c3nn(C)cc3[N+](=O)[O-])sc2C)cc1C | 5.21 µM |
| COc1cccc(C(=O)C(C#N)=C(SC)SC)c1 | > 35 µM (inactive) |
| C=C1/C=C(\C)[C@](C)(O)C[C@H](O)CC(=O)[C@H](O)[C@@H](O)[C@H](C)C[C@H](C)OC(=O)/C(C)=C/CC/C=C/[C@@H]2O[C@H]2C[C@H](C)C1 | > 35 µM (inactive) |
| COc1cc(/C=C(/C#N)c2nc3ccccc3[nH]2)ccc1OCC(=O)Nc1ccccc1C(C)C | 7.53 µM |
| O=C(Nc1ccc([N+](=O)[O-])cc1)C(Cc1ccccc1)N1C(=O)c2cccc3cccc(c23)C1=O (centres undefined) | > 35 µM (inactive) |
| O=[N+]([O-])/C=C/c1ccc2c(ccn2Cc2ccccc2)c1 | 12.6 µM |
| Cc1ccc(S(=O)(=O)N(C)Cc2ccc(C(=O)N/N=C/c3ccc(OC(F)F)cc3)cc2)cc1 | > 35 µM (inactive) |
| COc1cc(C2CC(c3cccs3)=NN2C(=O)CCl)ccc1OC(F)F (centres undefined) | 32.9 µM |
| COc1ccc2cc(C)c3nnc(SCC(=O)Nc4nc(-c5ccc(F)cc5)cs4)n3c2c1 | 26.2 µM |
| CCc1ccc2nc(N(CCCN(C)C)C(=O)c3ccc(S(=O)(=O)N4CCc5ccccc5C4)cc3)sc2c1 | > 35 µM (inactive) |
| O=C(NC[C@H]1CCCO1)c1cccc2c1C(=O)c1ccc(-c3ccc(F)cc3OCc3ccccc3)cc1S2(=O)=O | > 35 µM (inactive) |
| O=C1/C(=C\c2c(NCCOCCO)nc3ccccn3c2=O)SC(=S)N1Cc1ccco1 | > 35 µM (inactive) |
| CCC(Sc1nc2cc3c(cc2c(=O)n1Cc1ccco1)OCO3)C(=O)Nc1cccc(OC)c1 (centres undefined) | > 35 µM (inactive) |

| Structure (SMILES) | AC50 |
| --- | --- |
| N#Cc1c(C(F)(F)F)cc(-c2ccccc2)nc1SCC(=O)Nc1sc2c(c1C#N)CCC2 | > 35 µM (inactive) |
| COc1ccc2[nH]c3c(=O)n(/N=C/[C@H]4C(C)C=C(C)CC4C)c(=O)[nH]c3c2c1 (some centres undefined) | 10.1 µM |
| CCOC(=O)c1sc(NC(=O)CSc2nc(C)cc(C)c2C#N)c(C#N)c1C | > 35 µM (inactive) |
| COc1ccc(C[C@H]2NC[C@H](O)[C@H]2OC(C)=O)cc1 | > 35 µM (inactive) |
| CCc1nnc(NC(=O)CSc2nc(-c3ccccc3)cc(-c3ccc(F)cc3)c2C#N)s1 | 32.2 µM |
| Cc1ccc2nc(N(CCCN(C)C)C(=O)c3ccc(S(=O)(=O)N4CCc5ccccc5C4)cc3)sc2c1 | > 35 µM (inactive) |
| Cc1cccc(CS(=O)(=O)c2ncc(Cl)c(C(=O)Nc3nnc(C(C)C)s3)n2)c1 | > 35 µM (inactive) |
| COc1ccc(OC)c(NC(=O)c2cc(-c3cc(C)ccc3O)n[nH]2)c1 | > 35 µM (inactive) |
| CCc1ccc(NC(=O)c2nc(S(=O)(=O)Cc3ccccc3)ncc2Cl)cc1 | > 35 µM (inactive) |
| CC(=O)Nc1ccc(NC(=O)C(C)OC(=O)/C=C/c2cn(-c3ccccc3)nc2-c2cccnc2)cc1 (centres undefined) | 25 µM |
| COc1ccccc1-c1cc(C(F)(F)F)nc(S(=O)(=O)CCCC(=O)NC(C)C)n1 | 25.8 µM |
| Nc1c(C(=O)Nc2ccc(S(=O)(=O)N3CCCC3)cc2)sc2nc3ccc(OC(F)(F)F)cc3cc12 | 30.7 µM |
| O=c1c(Cl)c(Cl)cnn1Cc1ccccc1Cl | > 35 µM (inactive) |
| Cc1ccc(C2(c3ccc(C)cc3)CC2C(=O)Nc2ccc([N+](=O)[O-])cc2O)cc1 (centres undefined) | > 35 µM (inactive) |
| N#Cc1cccnc1N1CCN(C(=O)c2cccc3c2C(=O)c2ccc(-c4ccc(Cl)c(C(F)(F)F)c4)cc2S3(=O)=O)CC1 | > 35 µM (inactive) |
| Cc1cccc(Nc2nc(N)c([N+](=O)[O-])c(N3CCCC(C)C3)n2)c1 (centres undefined) | > 35 µM (inactive) |
| COc1ccc(OC[C@@H](O)CNC(=O)c2cccc3c2C(=O)c2ccc(-c4ccc(F)cc4OCc4ccccc4)cc2S3(=O)=O)cc1 | > 35 µM (inactive) |
| COc1ccccc1-c1cn[nH]c1-c1ccc(OCc2ccccc2)cc1O | > 35 µM (inactive) |
| COc1ccc(NC(=O)CSc2nc3ccc(Nc4nc(N5CCOCC5)nc(N5CCOCC5)n4)cc3s2)cc1 | > 35 µM (inactive) |
| COc1cc(C(=O)Nc2cc3c(cc2N2CCCCC2)n(C)c(=O)n3C)cc(OC)c1OC | > 35 µM (inactive) |
| NS(=O)(=O)c1ccc(N/N=C2/CCCCC2C2CCCCC2)c([N+](=O)[O-])c1 (centres undefined) | 33.5 µM |
| CCCc1ccc(OCc2ccc(C(=O)N/N=C/c3cccc([N+](=O)[O-])c3)o2)c(OC)c1 | 6.35 µM |
| Cn1c(=NC(=O)CCl)sc2ccccc21 | > 35 µM (inactive) |

| Structure (SMILES) | AC50 |
| --- | --- |
| COc1ccc(-c2c(C#N)c(N)nc(Sc3ccc(Cl)cc3)c2C#N)cc1 | > 35 µM (inactive) |
| CCOc1ccc(OCC(=O)N(CCC2=CCCCC2)c2c(N)n(Cc3ccccc3)c(=O)[nH]c2=O)cc1 | 26.8 µM |
| CN(C)CCCN(C(=O)c1cc2cc([N+](=O)[O-])ccc2s1)c1nc2cc3c(cc2s1)OCCO3 | > 35 µM (inactive) |
| CC1=NNC(=O)/C1=C\c1cn(-c2ccccc2)nc1-c1cccs1 | 14.3 µM |
| COc1ccc(NC(=S)NC(NC(=O)/C=C/c2ccccc2)C(Cl)(Cl)Cl)cc1 (centres undefined) | > 35 µM (inactive) |
| O=C(COc1ccc(/C=N/NC(=O)c2cc3ccccc3o2)cc1Cl)Nc1ccccc1 | 9.56 µM |
| Cc1cc(C)n(-c2nc(Nc3ccccc3C)nc(-n3nc(C)cc3C)n2)n1 | 32.1 µM |
| COc1cc(/C=C2/C(=N)N3C=CSC3=NC2=O)ccc1OCCCOc1cc(C)ccc1C | 22.4 µM |
| CCn1c(Cl)c(C=O)s/c1=N\S(=O)(=O)c1ccccc1 | > 35 µM (inactive) |
| CCc1nc(N=Nc2c(O)[nH]c3ccccc23)c2c3c(sc2n1)CCC3 | 18.2 µM |
| COc1cc(NC(=O)c2ccc(C)cc2C)ccc1NC(=O)c1cc2ccccc2o1 | 30.4 µM |
| CCOCCCNC(=O)c1ccc2c(c1)N=C(CC)c1cc(Br)ccc1S2 | > 35 µM (inactive) |
| Cc1ccc(C)c(S(=O)(=O)NCC(=O)Nc2sc3c(c2C(N)=O)CCC(C)C3)c1 (centres undefined) | > 35 µM (inactive) |
| CC1(C)C[C@H](O)[C@]2(CO)[C@H](O)C[C@]3(C)C(=CCC4[C@@]5(C)CC[C@H](O)C(C)(C)C5CC[C@]43C)[C@@H]2C1 (some centres undefined) | > 35 µM (inactive) |
| O=[N+]([O-])/C=C/c1cn(Cc2ccc(Cl)cc2)c2ccccc12 | 18.4 µM |
| COc1cc2cnc(-c3ccccc3)c(-c3cccc(C(F)(F)F)c3)c2cc1OC | > 35 µM (inactive) |
| Nc1nc(F)nc2c1ncn2[C@@H]1O[C@H](CO)[C@@H](O)[C@H]1O | > 35 µM (inactive) |
| COc1ccc2c(c1)CCc1c(C(=O)Nc3cc(C)n(Cc4ccc(Cl)cc4)n3)noc1-2 | 14.2 µM |
| O=S1(=O)CCOC[C@H](CC2CCCCC2)N1Cc1cccc(Cl)c1 | > 35 µM (inactive) |
| CCc1nn(-c2cc(Oc3cccc4ccccc34)nc(-c3ccccc3)n2)c(N)c1C#N | > 35 µM (inactive) |
| Oc1[nH]c2ccc(Br)cc2c1N=NC(=S)Nc1ccc(F)cc1 | > 35 µM (inactive) |
| CN(c1ccccc1)c1ccc(/C=C/[N+](=O)[O-])cc1 | 8.45 µM |
| Cc1ccc(C(=O)/C=C/C(=O)c2ccc(C)cc2)cc1 | 5.73 µM |

| Structure (SMILES) | AC50 |
| --- | --- |
| Cc1ccc(NC(=O)c2ccc(N/N=C/c3cccc(O)c3)c([N+](=O)[O-])c2)cc1 | 29.8 µM |
| CCOc1cc(/C=N/Nc2cc(C)nc(-n3nc(C)cc3C)n2)ccc1O | > 35 µM (inactive) |
| COc1ccc(C=C2C=C(C(C)(C)C)C(=O)C(C(C)(C)C)=C2)cc1OC | 2.98 µM |
| COC(=O)CSc1nc(N)c2c3c(sc2n1)C(c1ccccc1)SC(c1ccccc1)C3 (centres undefined) | > 35 µM (inactive) |
| Cc1nn(-c2ccccc2)c(C)c1/C=N/NC(=O)CSc1nc2ccccc2c(=O)n1-c1ccc(Br)cc1 | 36 µM |
| O=C(NCCc1ccccc1)C(c1cccs1)N(C(=O)CCl)c1ccc(Cl)cc1 (centres undefined) | 16.4 µM |
| Cc1ccc(-c2nc(NC(=O)c3nn(C)cc3[N+](=O)[O-])sc2C)cc1 | 5.96 µM |
| Cc1cc(C(=O)CCl)c(C)n1CCc1ccc(Cl)cc1 | > 35 µM (inactive) |
| COc1ccccc1C(=O)Nc1ccnn1C1CCN(Cc2cn(C)c3ccccc23)CC1 | > 35 µM (inactive) |
| Cc1cccc(C)c1NC(=O)C(Cl)C(=O)c1ccccc1 (centres undefined) | > 35 µM (inactive) |
| COc1ccc(-c2cc(=O)oc3c(C)c(OC(=O)c4cccs4)ccc23)cc1 | 29.1 µM |
| CCc1ccccc1NC(=O)C(CC)Sc1nc2cc3c(cc2c(=O)n1Cc1ccco1)OCO3 (centres undefined) | > 35 µM (inactive) |
| COC(=O)[C@@]1(C)CC[C@]2(C)CC[C@@]3(C)C(=CC(=O)C4[C@@]5(C)CC[C@H](O)C(C)(C)[C@@H]5CC[C@]43C)[C@H]2C1 (some centres undefined) | > 35 µM (inactive) |
| COC(=O)Cc1csc(/N=C/c2c(O)n(-c3cccc(C(F)(F)F)c3)c(=O)c3ccccc23)n1 | 9.26 µM |
| COc1ccc2c(-c3cc4ccc(OCc5ccc(F)cc5)cc4oc3=O)cc(=O)oc2c1 | 23.9 µM |
| CN(C)C/C=C(\c1ccc(Br)cc1)c1cccnc1 | > 35 µM (inactive) |
| CCSc1nnc(NC(=O)c2nc(S(=O)(=O)Cc3ccc(F)cc3)ncc2Cl)s1 | > 35 µM (inactive) |
| CCc1nnc(NC(=O)c2nc(S(=O)(=O)Cc3ccccc3)ncc2Cl)s1 | > 35 µM (inactive) |
| O=C(Nc1ccc2oc(-c3ccccc3F)nc2c1)c1ccccc1F | > 35 µM (inactive) |
| CCOC(=O)c1c(C)oc2c1c(CN1CCN(C(=O)OCC)CC1)c(O)c1ccccc12 | 20.8 µM |

From PubChem BioAssay AID449761 (Broad Institute, 2010)
